In ChEMBL document CHEMBL4049430, “Indazole-6-phenylcyclopropylcarboxylic Acids as Selective GPR120 Agonists with in Vivo Efficacy” (J Med Chem, 2017):
Calls of active or inactive are those of the source. The rule behind the calls is not given here.

Key:
[1] = Ratio of unbound drug level in mouse brain to blood at 5 mg/kg administered through oral gavage after 2 hrs; conditions: brain/blood
[2] = system: Mus musculus; assay: (§1) Oral bioavailability in mouse at 5 mg/kg after 24 hrs; assay type: ADME, organism-based; conditions: in vivo, 24 h
[3] = Volume of distribution at steady state in mouse at 2.5 mg/kg, iv after 24 hrs; assay type: ADME, organism-based; conditions: in vivo, read-out: Vdss
[4] = system: MDR1; assay: Efflux ratio of permeability in MDCK2-MDR1 cells at 10 uM; conditions: dog, MDCK-MDR1
[5] = Drug uptake in mouse brain at 50 mg/kg, po after 2 hrs; assay type: ADME, organism-based; conditions: read-out: Drug uptake
[6] = molecular target: T1, Free fatty acid receptor 4 (Mus musculus) (UniProt Q7TMA4); assay: Agonist activity at mouse GPR120 expressed in CHO-FlpIn cells after 15 mins by DMR assay relative to control; assay type: cell-based
T1 sequence (whole entry): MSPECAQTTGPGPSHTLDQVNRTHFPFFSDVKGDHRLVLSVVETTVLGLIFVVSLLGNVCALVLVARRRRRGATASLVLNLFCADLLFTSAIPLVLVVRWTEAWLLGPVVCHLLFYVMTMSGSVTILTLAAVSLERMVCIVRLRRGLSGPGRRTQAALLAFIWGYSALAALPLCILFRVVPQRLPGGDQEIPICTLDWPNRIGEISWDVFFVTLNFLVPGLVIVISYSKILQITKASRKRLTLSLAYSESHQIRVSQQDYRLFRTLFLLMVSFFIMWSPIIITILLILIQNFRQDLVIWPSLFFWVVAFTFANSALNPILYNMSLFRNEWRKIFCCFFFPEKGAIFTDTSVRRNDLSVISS
Method in brief: (§2)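 Cryopreserved CHO FlpIn cells stably expressing human or mouse GPR120 were seeded 48 h before assay, serum-starved for 24 h, then held 2 h in HBSS/20 mM HEPES/0.01% BSA (pH 7.4) with 0.5% DMSO. DMR was read over a 10 min baseline and for 15 min after addition. Runs were in duplicate, 10 points, 16 μM to 0.8 nM final, as % of maximal control agonist.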

[7] = Cmax in mouse at 5 mg/kg administered through oral gavage after 24 hrs; assay type: ADME, organism-based; parameters: dose 5 mg/kg, route oral; conditions: in vivo
[8] = system: Mus musculus; assay: Toxicity in mouse at 150 mg/kg, po after 2 hrs; assay type: organism-based; conditions: in vivo
[9] = Protein binding in mouse plasma assessed as unbound fraction after 24 hrs by equilibrium dialysis; assay type: ADME, cell-free
[10] = molecular target: T2, Free fatty acid receptor 4 (Homo sapiens) (UniProt Q5NUL3); assay: Agonist activity at human GPR120 expressed in CHO-FlpIn cells after 15 mins by DMR assay relative to control; assay type: cell-based; method in brief: as §2
T2 sequence (whole entry): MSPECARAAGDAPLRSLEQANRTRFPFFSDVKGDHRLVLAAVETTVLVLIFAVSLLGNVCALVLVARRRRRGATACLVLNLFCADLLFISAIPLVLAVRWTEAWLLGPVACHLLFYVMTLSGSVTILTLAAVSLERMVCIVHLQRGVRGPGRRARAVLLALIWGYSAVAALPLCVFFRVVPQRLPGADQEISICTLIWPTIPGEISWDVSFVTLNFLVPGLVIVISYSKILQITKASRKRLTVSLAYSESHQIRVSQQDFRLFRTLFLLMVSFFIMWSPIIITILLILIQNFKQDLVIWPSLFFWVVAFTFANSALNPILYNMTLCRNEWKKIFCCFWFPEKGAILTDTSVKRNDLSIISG

[11] = molecular target: Free fatty acid receptor 1 (Mus musculus, UniProt Q76JU9); assay: Agonist activity at mouse GPR40 expressed in HEK293 cells assessed as increase in intracellular calcium level after 5 mins by FLUO-4-AM dye-based FLIPR assay; assay type: functional, cell-based
Method in brief: (§3)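 HEK293s cells stably expressing mouse GPR40 were seeded 24 h before assay and loaded for 1 h with calcium 3/Fluo-4 AM in HBSS, 20 mM HEPES, 0.01% BSA, 2.5 mM probenecid, pH 7.4. FLIPR Tetra took 10 baseline reads, then read for 5 min after addition. Runs were in duplicate, 9 points, 100 μM to 7 nM final, as % of maximal eladic acid control.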

[12] = Apparent permeability across apical to basolateral side in human Caco2 cells; conditions: Caco-2
[13] = molecular target: Free fatty acid receptor 1 (Mus musculus) (UniProt Q76JU9); assay: Agonist activity at mouse GPR40 expressed in HEK293 cells assessed as increase in intracellular calcium level after 5 mins by FLUO-4-AM dye-based FLIPR assay relative to control; assay type: functional, cell-based; method in brief: as §3
[14] = molecular target: T3, Free fatty acid receptor 4 (Homo sapiens, UniProt Q5NUL3); assay: Agonist activity at human GPR120 expressed in CHO-FlpIn cells after 15 mins by DMR assay; assay type: cell-based; method in brief: as §2
T3 sequence (Q5NUL3 whole entry): T2 sequence (whole entry)

[15] = system: Mus musculus; assay: Toxicity in mouse at 50 mg/kg, po; assay type: organism-based; conditions: in vivo
[16] = Clearance in mouse at 2.5 mg/kg, iv after 24 hrs; assay type: ADME, organism-based; conditions: in vivo
[17] = Octanol-buffer partition coefficient, log D of the compound at pH 7.4 after 30 mins by LC-UV based shake-flask method
[18] = Ratio of drug level in mouse brain to blood at 5 mg/kg administered through oral gavage after 2 hrs; assay type: ADME, organism-based
[19] = Cmax in mouse blood at 50 mg/kg, po; assay type: ADME, organism-based; parameters: dose 50 mg/kg, route oral
[20] = molecular target: T4, Free fatty acid receptor 4 (Mus musculus, UniProt Q7TMA4); assay: Agonist activity at mouse GPR120 expressed in CHO-FlpIn cells after 15 mins by DMR assay; assay type: cell-based; method in brief: as §2
T4 sequence (Q7TMA4 whole entry): T1 sequence (whole entry)

[21] = system: Mus musculus; assay: Antidiabetic activity in GPR120 knockout mouse assessed as reduction in glucose excursion at 100 mg/kg administered through oral gavage 30 mins prior to glucose challenge measured after 90 mins by OGTT; assay type: functional, organism-based
Method in brief: (§4)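 OGTT used in-house C57BL/6J mice aged 10–11 weeks. GPR120 knockout and wild-type controls were bred in house, back-crossed onto C57BL/6J, and used at 9–10 weeks. Compound was given as a suspension: a concentrated stock was made at rt the day before and diluted on study day to the dosing concentrations.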

[22] = Ratio of unbound drug level in GPR120 knockout mouse brain to blood at 100 mg/kg administered through oral gavage 30 mins prior to glucose challenge measured after 90 mins; conditions: in vivo, 1.5 h
[23] = as §1; assay type: ADME, organism-based; conditions: in vivo
[24] = Clearance in mouse at 1 mg/kg, iv after 24 hrs; assay type: ADME, organism-based; conditions: in vivo
[25] = system: Mus musculus; assay: Antidiabetic activity in wild-type mouse assessed as reduction in glucose excursion at 100 mg/kg administered through oral gavage 30 mins prior to glucose challenge measured after 90 mins by OGTT relative to control; assay type: functional; parameters: scale not given: the % may be the effect or the level left; method in brief: as §4
[26] = Volume of distribution at steady state in mouse at 1 mg/kg, iv after 24 hrs; assay type: ADME, organism-based; conditions: in vivo, read-out: Vdss
[27] = system: Mus musculus; assay: Antidiabetic activity in C57BL/6J mouse assessed as reduction in glucose excursion at 100 mg/kg administered through oral gavage 30 mins prior to glucose challenge measured after 90 mins by OGTT relative to control; assay type: functional; parameters: scale not given: the % may be the effect or the level left; method in brief: as §4
[28] = Ratio of unbound drug level in wild-type mouse brain to blood at 100 mg/kg administered through oral gavage 30 mins prior to glucose challenge measured after 90 mins; conditions: brain/blood
[29] = molecular target: Adenosine receptor A2a (Homo sapiens, UniProt P29274); assay: Inhibition of Adenosine A2A receptor (unknown origin)
[30] = system: Mus musculus; assay: Toxicity in mouse at 300 mg/kg, po after 1 hr; assay type: organism-based; conditions: in vivo
[31] = molecular target: 3',5'-cyclic-AMP phosphodiesterase 4D (Homo sapiens, UniProt Q08499); assay: Inhibition of phosphodiesterase 4D (unknown origin)
[32] = Drug uptake in mouse brain at 300 mg/kg, po after 1 hr; assay type: ADME, organism-based; conditions: read-out: Drug uptake
[33] = Drug uptake in mouse blood at 150 mg/kg, po after 2 hrs; assay type: ADME, organism-based; conditions: read-out: Drug uptake
[34] = Drug uptake in mouse blood at 300 mg/kg, po after 1 hr; assay type: ADME, organism-based; conditions: read-out: Drug uptake

Sequence of Free fatty acid receptor 1 (Mus musculus) (Q76JU9 whole entry): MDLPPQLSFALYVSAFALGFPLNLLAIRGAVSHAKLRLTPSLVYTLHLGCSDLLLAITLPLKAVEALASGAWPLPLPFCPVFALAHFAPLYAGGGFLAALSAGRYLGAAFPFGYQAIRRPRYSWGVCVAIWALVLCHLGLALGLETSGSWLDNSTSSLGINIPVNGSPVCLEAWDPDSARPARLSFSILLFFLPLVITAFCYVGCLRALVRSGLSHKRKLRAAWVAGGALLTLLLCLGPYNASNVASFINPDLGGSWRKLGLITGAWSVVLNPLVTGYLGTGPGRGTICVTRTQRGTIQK
Sequence of Free fatty acid receptor 1 (Q76JU9 whole entry): as above
Sequence of 3',5'-cyclic-AMP phosphodiesterase 4D (Q08499 whole entry): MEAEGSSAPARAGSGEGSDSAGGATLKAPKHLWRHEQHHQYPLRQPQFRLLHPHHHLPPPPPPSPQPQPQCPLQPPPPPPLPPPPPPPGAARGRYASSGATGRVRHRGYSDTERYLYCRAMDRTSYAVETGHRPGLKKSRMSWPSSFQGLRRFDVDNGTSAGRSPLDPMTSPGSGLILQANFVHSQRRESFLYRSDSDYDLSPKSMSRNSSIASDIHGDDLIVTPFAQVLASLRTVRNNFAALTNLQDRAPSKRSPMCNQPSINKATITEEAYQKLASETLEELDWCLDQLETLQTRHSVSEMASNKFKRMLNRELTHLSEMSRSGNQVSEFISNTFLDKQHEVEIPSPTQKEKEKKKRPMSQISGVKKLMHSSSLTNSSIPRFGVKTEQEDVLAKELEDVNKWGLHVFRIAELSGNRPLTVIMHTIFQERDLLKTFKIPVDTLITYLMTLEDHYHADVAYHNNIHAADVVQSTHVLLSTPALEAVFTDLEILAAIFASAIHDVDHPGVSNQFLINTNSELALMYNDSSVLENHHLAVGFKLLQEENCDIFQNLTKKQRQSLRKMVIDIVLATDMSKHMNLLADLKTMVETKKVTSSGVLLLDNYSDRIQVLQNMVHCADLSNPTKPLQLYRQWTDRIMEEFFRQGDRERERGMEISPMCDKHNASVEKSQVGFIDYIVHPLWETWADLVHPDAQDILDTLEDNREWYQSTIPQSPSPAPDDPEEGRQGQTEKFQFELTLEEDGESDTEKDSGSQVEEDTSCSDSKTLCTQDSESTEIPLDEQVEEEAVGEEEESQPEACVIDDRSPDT
Sequence of Adenosine receptor A2a (P29274 whole entry): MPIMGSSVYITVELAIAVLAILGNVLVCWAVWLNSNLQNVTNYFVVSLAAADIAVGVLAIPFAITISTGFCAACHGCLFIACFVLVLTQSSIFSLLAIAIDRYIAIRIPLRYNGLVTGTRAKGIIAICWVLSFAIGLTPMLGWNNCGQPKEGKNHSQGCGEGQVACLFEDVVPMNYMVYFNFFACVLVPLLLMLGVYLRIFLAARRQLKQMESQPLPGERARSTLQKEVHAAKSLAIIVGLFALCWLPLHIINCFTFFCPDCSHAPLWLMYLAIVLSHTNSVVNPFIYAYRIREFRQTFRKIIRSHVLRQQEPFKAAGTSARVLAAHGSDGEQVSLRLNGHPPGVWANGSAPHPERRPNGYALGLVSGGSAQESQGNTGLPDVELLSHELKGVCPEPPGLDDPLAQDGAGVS

| Kp uu at 2 h [1] | Vd [3] | efflux ratio at 10 µM [4] | Efficacy [6] | Cmax [7] | fraction unbound at 24 h [9] | Efficacy [10] | EC50 [11] | Papp A→B [12] | Efficacy [13] | EC50 [14] | clearance [16] | logD at 0.5 h [17] | Kp at 2 h [18] | EC50 [20] | bioavailability [23] | Structure (SMILES) | Activity [8] | further results |
| --- | --- | --- | --- | --- | --- | --- | --- | --- | --- | --- | --- | --- | --- | --- | --- | --- | --- | --- |
| 0.45 | 1 L/kg | 0.59 | 103% | 8.2 µM | 0.0053 | 93% | > 100000 nM | 29 ×10⁻⁶ cm/s | 19% | 510 nM | 5.2 mL/min/kg | 3.8 | 2 | 620 nM |  | COc1nn(-c2ccccn2)c2cc(-c3ccc([C@H]4C[C@@H]4C(=O)O)cc3)cc(F)c12 | Toxic | F [2]: 159%; concentration at 2 h [5]: 147 µM; Activity [15]: Non-Toxic; Cmax [19]: 97 µM |
| 0.14 |  | 2.8 | 79% | 3.3 µM | 0.021 | 66% | > 100000 nM | 76 ×10⁻⁶ cm/s | 2% | 740 nM |  | 2.6 | 0.37 | 1000 nM | 131% | Cc1ccc(-n2nc(C)c3cnc(-c4ccc([C@H]5C[C@@H]5C(=O)O)cc4F)cc32)nc1 |  | Activity [21]: inactive; Ratio [22]: 0.12; clearance [24]: 13 mL/min/kg; Activity [25]: 47%; Vd [26]: 2.4 L/kg; Activity [27]: 45%; Kp uu at 1.5 h [28]: 0.12; Ki [29]: 1700 nM |
| 0.86 | 1.5 L/kg | 2 | 99% | 5.4 µM | 0.0048 | 102% | > 100000 nM | 31 ×10⁻⁶ cm/s | 1% | 470 nM | 9.3 mL/min/kg | 3.8 | 2.3 | 410 nM | 126% | COc1nn(-c2ccccn2)c2cc(-c3ccc([C@H]4C[C@@H]4C(=O)O)cc3)ccc12 | Non-Toxic | Activity [30]: Toxic; IC50 [31]: 1600 nM; concentration at 1 h [32]: 207 µM; concentration at 2 h [33]: 126 µM; concentration at 1 h [34]: 284 µM |
